Test results from PMC12707352 (Angewandte Chemie (International Ed. in English), 2025).

Experiments:
[1] = tested on: RAW 264.7 cells; assay: Lipid peroxidation, flow cytometry with BODIPY 665/676; assay type: cell-based, murine; conditions: RSL3 1 µM, 4 h, BODIPY 665/676 flow cytometry
Outline: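 RAW 264.7 cells were treated for 4 h with DMSO, RSL3 (1 µM) or test compound plus RSL3. They were then stained with BODIPY 665/676 for 0.5 h. Mean fluorescence intensity was read by flow cytometry. Mean ± SD, n = 3; one-way ANOVA.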

[2] = tested on: RAW 264.7 murine macrophage‐like cells; assay: EZ-Cytox cell viability assay with RSL3 co-treatment; assay type: cell-based; conditions: RSL3 1 µM + DMSO, 24 h, EZ-Cytox (WST), n = 3
Outline: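 RAW 264.7 murine macrophage-like cells were co-treated for 24 h with RSL3 (1 µM) plus test compound. The screen used 10 µM, and dose-response used 0.3–20 µM on a log scale. Viability was read by EZ-Cytox and normalized to DMSO. Mean ± SD, n = 3.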

[3] = tested on: HeLa cells; assay: Lipid peroxidation, fluorescence imaging with BODIPY 665/676; assay type: cell-based, human; conditions: RSL3 1 µM, 3 h, BODIPY 665/676 imaging
Outline: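 HeLa cells were treated for 3 h with DMSO, test compound (40 µM), RSL3 (1 µM) or both. They were then stained for 0.5 h with Hoechst 33342 (2 µg/ml) and BODIPY 665/676 (5 µM). Cells were imaged by fluorescence, and BODIPY intensity was quantified relative to DMSO-treated cells. Mean ± SD, n = 21; one-way ANOVA.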

[4] = macrocyclic analog of crizotinib; cited from earlier work
[5] = tested on: RAW 264.7 cells; conditions: read-out: EC50 (ferroptosis inhibition); in RAW 264.7 cells; cited from earlier work

COC(=O)c1ccc([C@H]2c3[nH]c4ccccc4c3C[C@H](C(=O)OC)N2C(=O)CCl)cc1 [RSL3, RAS‐selective lethal 3]
Lipid peroxide level (flow cytometry), RSL3 alone [1]: markedly increased lipid peroxide levels | Cell viability with RSL3 alone [2]: 18% | Lipid peroxide level (imaging), RSL3 alone [3]: markedly increased lipid peroxide levels

C[C@H]1Oc2cc(cnc2N)-c2c(nn(C)c2C#N)CN(C)C(=O)c2ccc(F)cc21 [lorlatinib]
Potency increase through macrocyclization [4]: ~80 fold

CCOC(=O)c1ccc(NC2CCCCC2)c(N)c1 [ferrostatin‐1]
EC50 [5]: 40 ± 4 nM
